# Screening data: PubChem, several laboratories
# The list is not random: actives were taken first. Their share in the collection is about 3.6%.
# FGF22 binding: binders of human FGF22 protein, primary screen, FGF22 synaptogenesis inhibitor project, biophysical, thermal shift, single point | Fibroblast growth factor 22 (Homo sapiens), Q9HCT0 | recombinant FGF22 thermal shift, SYPRO orange fluorescence; percent of sucrose octasulfate shift, DMSO zero | activity (Tm shift, normalised), % at 9.99 µM | 340,000 tested, 1.5% active;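 active = mean Tm shift, scaled 0 neutral to 100 positive control, at about 1.3% or above, every replicate too, limit read from the data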
# Target sequence (Q9HCT0 whole entry, looked up): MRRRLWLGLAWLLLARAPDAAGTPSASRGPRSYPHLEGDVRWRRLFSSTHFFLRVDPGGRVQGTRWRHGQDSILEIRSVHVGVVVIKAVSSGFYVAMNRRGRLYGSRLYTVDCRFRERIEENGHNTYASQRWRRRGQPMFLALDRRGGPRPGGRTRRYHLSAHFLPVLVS
# EBNA-1 inh: EBNA-1 DNA-binding inhibitors, primary screen, biochemical, fluorescence polarization | 300,000 tested, 0.34% active | AID 1950, 2009 | inhibition, % at 14.8 µM; in the data active = inhibition above about 28%
# NS3 helicase inh: inhibitors of HCV NS3 helicase, primary screen, biochemical, Cy5 molecular beacon fluorescence | Hepatitis C virus NS3 helicase | NS3 helicase DNA unwinding | inhibition, % at 10.9 µM | 290,000 tested, 0.56% active | AID 1800, 2009;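 active = inhibition above the mean of all tested compounds plus 3 SD, set per campaign, cut at about 35% in these data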
#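 test system = hepatitis C virus NS3 helicase domain fragment enzyme | reagent = annealed dual-labelled DNA beacon duplex, ATP-started | times = 1 h at 25 °C | detection = Cy5 fluorescence, 0 and 60 min reads | read-out basis = percent inhibition from t60/t0 fluorescence ratio | control set = DMSO and thioflavine S | replication = one well per compound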
# ZTA counter: blocks Epstein-Barr virus ZTA, an EBNA-1 counter-screen; ZTA-DNA binding, fluorescence polarization; 320,000 tested, 0.15% active; inhibition, % at 11 µM; P03206; AID 2234; in the data active = inhibition above about 33%
# Target sequence (P03206 whole entry, looked up): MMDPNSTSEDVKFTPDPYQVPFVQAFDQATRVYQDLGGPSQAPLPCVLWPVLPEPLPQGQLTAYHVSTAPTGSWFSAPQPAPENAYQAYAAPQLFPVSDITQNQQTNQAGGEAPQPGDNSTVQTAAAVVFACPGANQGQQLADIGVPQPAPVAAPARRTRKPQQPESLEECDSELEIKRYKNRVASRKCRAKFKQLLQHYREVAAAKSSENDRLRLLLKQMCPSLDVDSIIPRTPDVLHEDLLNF
# GRIN3A LBD mod: binders of NR3A ligand-binding domain, primary screen, biophysical, differential scanning fluorimetry, uHTS; Tm shift relative to glycine control, % at 25 µM; Glutamate receptor ionotropic, NMDA 3A (GRIN3A) ligand-binding domain; NR3A LBD differential scanning fluorimetry, Tm shift; 0% = protein alone, 100% = glycine-bound protein; AID 1259313, 2017; 340,000 tested, 2.5% active;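 active = melting temperature shift of at least 10% of the positive control shift, at one fixed dose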
# DNA FID counter: compounds displacing fluorescent DNA intercalator, primary screen, artefact control for HCV NS3 helicase inhibitor project, biochemical, FID fluorescence; DNA fluorescent intercalator displacement; 290,000 tested, 0.17% active; inhibition, % at 7.9 µM; in the data active = inhibition above about 37%;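 also: higher means more ethidium bromide displaced from hairpin DNA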
# A number is an active result; - = inactive; . = no result shown.
SMILES,FGF22 binding,EBNA-1 inh,NS3 helicase inh,ZTA counter,GRIN3A LBD mod,DNA FID counter
COc1ccc2c(c1)c(CC(=O)NCc1cc([N+](=O)[O-])ccc1O)c(C)n2C(=O)c1ccc(Cl)cc1,-,-,-,-,23.7,-
CN1c2ccc(-c3ccccc3F)cc2[C@@H]2[C@@H](CCN2C(=O)NC2CCCC2)[C@@H]1CO,-,.,.,.,.,.
CC1CCC(NC(=O)C2CCN(S(=O)(=O)c3ccc4nc5c(c(C(=O)O)c4c3)CC(C)CC5)CC2)CC1 (stereo unspecified),43,-,-,-,-,-
CCCCNS(=O)(=O)c1ccc(NC(=O)C2CCCO2)cc1 (stereo unspecified),.,-,-,-,11.6,-
O=C(NCc1cccnc1)c1cc(-c2ccccc2)on1,.,-,-,-,11,-
O=[N+]([O-])c1nc2ccccc2[nH]1,-,.,.,.,-,.
CCCCn1c(=N)n(CC(O)COc2ccc(C)cc2)c2ccccc21 (stereo unspecified),.,-,-,-,-,41
O=C(NC(=S)Nc1ccccc1O)c1ccc(-c2ccc(Cl)cc2)o1,.,-,-,-,29.5,-
O=C(c1cc(C2CC2)on1)N1CCCC(N2CCN(c3cccc(C(F)(F)F)c3)CC2)C1 (stereo unspecified),-,-,-,-,-,-
CN1C(=O)c2cc(NC(=O)c3ccc(F)cc3)ccc2OC[C@H]2O[C@H](CC(=O)NCC3CC3)CC[C@@H]21,-,.,.,.,.,.
O=C(NNC(=S)Nc1cccc(C(F)(F)F)c1)c1cccc(Cl)c1,-,-,-,-,25,-
OCC1(CCOc2ccccc2)CCN(Cc2ccccc2OC(F)F)CC1,-,-,-,-,-,-
Cc1ccc2nc(-c3sc4nc(C)ccc4c3N)[nH]c2c1,.,-,-,-,25.2,-
Clc1ccc2nc(N3CCNCC3)nc(-c3ccccc3)c2c1,.,-,-,-,-,44
O=C(Nc1ccc2ccccc2c1)c1ccccc1O,-,-,-,-,20.1,-
CC(=O)N(C)C[C@H]1Oc2ncc(-c3ccccc3F)cc2C(=O)N([C@@H](C)CO)C[C@H]1C,-,.,.,.,.,.
O=C(Cc1c[nH]c2ccccc12)N/N=C/c1ccc(F)cc1,.,-,-,-,-,-
CC(=O)c1sc(N/N=C\c2ccc(Br)cc2)nc1C,.,-,-,-,16,-
O=c1cc(O)c(-c2ccc(Cl)cc2)c(Cl)[nH]1,-,-,-,-,-,-
CCOC(=O)CNC(=O)N1CCCC(C(=O)c2ccc3c(c2)OCO3)C1 (stereo unspecified),43.1,-,-,-,-,-
CCCC#Cc1cnc2c(c1)C(=O)N([C@@H](C)CO)C[C@@H](C)[C@@H](CN(C)C(=O)NC1CCCC1)O2,-,.,.,.,.,.
COc1ccc(N2C(=O)/C(=C\c3ccco3)N=C2SCC(=O)NC(C)(C)C)cc1Cl,-,-,-,-,-,-
C[C@@H]1CN([C@H](C)CO)C(=O)c2cc(C#CC3CC3)cnc2O[C@@H]1CN(C)C(=O)CC1CC1,-,.,.,.,.,.
Oc1ccccc1C1Nc2cccc3cccc(c23)N1,.,-,-,-,11,-
CSCc1ccc(C(=O)OCc2nc3ccccc3s2)o1,43,.,.,.,-,.
SMILES,FGF22 binding,EBNA-1 inh,NS3 helicase inh,ZTA counter,GRIN3A LBD mod,DNA FID counter
O=C(Nc1ccccc1)c1nc[nH]c1C(=O)NCCN(CCNC(=O)c1[nH]cnc1C(=O)Nc1ccccc1)CCNC(=O)c1[nH]cnc1C(=O)Nc1ccccc1,-,.,.,.,13,.
COc1cccc(Nc2nn3c(=O)c4ccccc4nc3s2)c1,.,.,.,-,23,.
COc1ccc(NC(=O)COC(=O)c2cccc(S(=O)(=O)N(C)C)c2)cc1,43,.,-,.,-,-
Cc1ccc(/C=N/n2c(-c3ccc(Cl)cc3)n[nH]c2=S)s1,.,-,-,-,21,-
O=C(c1cnccn1)N1CC(=O)N2[C@H](CO)[C@H](c3ccc(C#CCc4ccccc4)cc3)[C@@H]2C1,-,.,.,.,.,.
O=C1/C(=C/c2ccccc2O)SC(=S)N1Cc1cccnc1,-,-,-,-,-,-
Cc1cccc2sc(NC(=O)CN3C(=O)C4CC=CCC4C3=O)nc12 (stereo unspecified),44,-,-,-,-,-
CCN(C[C@H]1N[C@@](Cc2ccccc2)(C(=O)OC)[C@H]2C(=O)N(C)C(=O)[C@@H]12)C(=O)c1ccc(F)cc1,43,.,.,.,-,.
O=C(OCc1nnc(-c2ccccc2)o1)c1ccccc1,43,-,-,-,-,-
